One compound from ChEMBL document CHEMBL4334471, “Discovery of 1,8-disubstituted-[1,2,3]triazolo[4,5-c]quinoline derivatives as a new class of Hippo signaling pathway inhibitors” (Bioorg Med Chem Lett, 2019) can be followed below.

Some results are limits rather than exact numbers.

Assay [1] deals with Tyrosine-protein kinase ABL2 (Homo sapiens) (UniProt P42684). Briefly: Inhibition of human Arg (38 to end residues) assessed as residual activity at 10 uM using EAIYAAPFAKKK as substrate incubated for 40 mins in presence of [gamma-33ATP] by scintillation counting based radiometry assay relative to control.
Chain of Tyrosine-protein kinase ABL2 (Homo sapiens) (P42684 whole entry): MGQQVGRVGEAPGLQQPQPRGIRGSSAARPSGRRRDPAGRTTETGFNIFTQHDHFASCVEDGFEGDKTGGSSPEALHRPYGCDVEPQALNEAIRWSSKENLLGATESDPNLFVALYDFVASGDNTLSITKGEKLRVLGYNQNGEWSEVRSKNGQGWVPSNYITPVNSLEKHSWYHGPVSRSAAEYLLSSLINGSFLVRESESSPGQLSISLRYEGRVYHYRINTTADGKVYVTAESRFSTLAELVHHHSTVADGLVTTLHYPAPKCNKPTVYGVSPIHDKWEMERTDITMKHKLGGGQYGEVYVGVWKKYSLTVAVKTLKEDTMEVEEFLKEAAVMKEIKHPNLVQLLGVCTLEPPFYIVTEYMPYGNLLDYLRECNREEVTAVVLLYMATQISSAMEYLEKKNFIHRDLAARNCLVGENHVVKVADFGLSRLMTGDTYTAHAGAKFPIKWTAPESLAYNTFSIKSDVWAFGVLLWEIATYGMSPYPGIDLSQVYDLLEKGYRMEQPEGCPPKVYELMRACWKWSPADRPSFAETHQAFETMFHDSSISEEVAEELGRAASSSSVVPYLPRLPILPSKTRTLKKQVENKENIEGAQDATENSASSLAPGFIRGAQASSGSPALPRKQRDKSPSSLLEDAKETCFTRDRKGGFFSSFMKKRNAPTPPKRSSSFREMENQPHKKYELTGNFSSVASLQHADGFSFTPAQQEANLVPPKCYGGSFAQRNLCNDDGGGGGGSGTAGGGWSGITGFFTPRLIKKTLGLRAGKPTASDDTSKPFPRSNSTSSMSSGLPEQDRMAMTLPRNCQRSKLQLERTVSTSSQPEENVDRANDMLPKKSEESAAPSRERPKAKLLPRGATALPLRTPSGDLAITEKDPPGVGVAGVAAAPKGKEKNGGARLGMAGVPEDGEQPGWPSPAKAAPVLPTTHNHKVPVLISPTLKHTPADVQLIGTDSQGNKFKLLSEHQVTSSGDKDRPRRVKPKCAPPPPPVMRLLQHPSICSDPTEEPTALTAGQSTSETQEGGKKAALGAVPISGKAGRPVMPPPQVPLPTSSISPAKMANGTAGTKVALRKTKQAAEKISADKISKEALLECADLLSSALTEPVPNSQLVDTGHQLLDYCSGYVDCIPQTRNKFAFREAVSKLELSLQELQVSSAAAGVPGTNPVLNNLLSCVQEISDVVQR
The target in assay [2] is Aurora kinase B (Homo sapiens) (UniProt Q96GD4). Briefly: Inhibition of recombinant full length human Aurora B assessed as residual activity at 10 uM using AKRRRLSSLRA as substrate incubated for 40 mins in presence of [gamma-33ATP] by scintillation counting based radiometry assay relative to control.
For assay [3], the target named is Cyclin-dependent kinase 5/CDK5 activator 1 (Homo sapiens) (UniProt Q00535+Q15078). Put plainly: Inhibition of recombinant full length human CDK5/p35 assessed as residual activity at 10 uM using histone H1 as substrate incubated for 40 mins in presence of [gamma-33ATP] by scintillation counting based radiometry assay relative to control. The class given is protein-complex assay.
Chain of Cyclin-dependent kinase 5/CDK5 activator 1 (Homo sapiens) (Q00535 whole entry): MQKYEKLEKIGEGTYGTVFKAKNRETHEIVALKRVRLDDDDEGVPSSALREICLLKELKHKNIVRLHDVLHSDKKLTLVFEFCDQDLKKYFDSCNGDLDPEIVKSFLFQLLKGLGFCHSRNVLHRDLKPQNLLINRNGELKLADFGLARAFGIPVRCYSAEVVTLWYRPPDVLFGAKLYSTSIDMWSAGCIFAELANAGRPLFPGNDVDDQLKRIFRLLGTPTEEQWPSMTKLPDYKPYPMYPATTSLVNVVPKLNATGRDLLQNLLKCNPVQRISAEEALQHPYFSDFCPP
Chain of Cyclin-dependent kinase 5/CDK5 activator 1 (Homo sapiens) (Q15078 99-307 partner limits assumed): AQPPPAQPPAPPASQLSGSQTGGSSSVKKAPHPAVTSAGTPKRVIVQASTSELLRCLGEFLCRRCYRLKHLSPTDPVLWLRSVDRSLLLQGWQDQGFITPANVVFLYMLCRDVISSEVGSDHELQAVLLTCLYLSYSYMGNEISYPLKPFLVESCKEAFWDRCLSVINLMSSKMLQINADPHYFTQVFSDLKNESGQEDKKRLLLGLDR

Assay [4] deals with Mast/stem cell growth factor receptor Kit (Homo sapiens), P10721 [D816V]. Briefly: Inhibition of recombinant human C-Kit D816V mutant (544 to end residues) assessed as residual activity at 10 uM poly(Glu, Tyr) 4:1 as substrate incubated 40 mins in presence of [gamma-33ATP] by scintillation counting based radiometry assay relative to control.
In assay [5] the target is Insulin receptor (Homo sapiens) (UniProt P06213). Briefly: Inhibition of human IR (1005 to 1310 residues) assessed as residual activity at 10 uM using KKSRGDYMTMQIG as substrate after 40 mins by [gamma-33ATP] radiometric assay relative to control.
Assay [6] deals with Hepatocyte growth factor receptor (Homo sapiens) (UniProt P08581). Put plainly: Inhibition of recombinant human MET A1209G/V1290L mutant (974 to end residues) assessed as residual activity at 10 uM using KKKGQEEEYVFIE as substrate incubated for 40 mins in presence of [gamma-33ATP by scintillation counting based radiometry assay relative to control.
The target of assay [7] is Dual specificity mitogen-activated protein kinase kinase 6 (Homo sapiens) (UniProt P52564). Briefly: Inhibition of recombinant human MKK6 assessed as residual activity at 10 uM by scintillation counting based radiometry assay relative to control.
Assay [8] addresses Serine/threonine-protein kinase 3 (Homo sapiens) (UniProt Q13188). Briefly: Inhibition of recombinant human MST2 (2 to end residues) assessed as residual activity at 10 uM using myelin basic protein as substrate measured after 40 mins in presence of [gamma33P]ATP by scintillation counting based radiometry assay relative to control.
Assay [9] concerns the target Serine/threonine-protein kinase pim-1 (Homo sapiens) (UniProt P11309). Briefly: Inhibition of recombinant full length human Pim1 assessed as residual activity at 10 uM using KKRNRTLTV as substrate incubated for 40 mins in presence of [gamma33P]ATP by scintillation counting based radiometry assay relative to control.
In assay [10] the target is Serine/threonine-protein kinase pim-2 (Homo sapiens) (UniProt Q9P1W9). Put plainly: Inhibition of recombinant human Pim2 (2 to end residues) assessed as residual activity at 10 uM using RSRHSSYPAG as substrate incubated for 40 mins in presence of [gamma33P]ATP by scintillation counting based radiometry assay relative to control.
The subject of assay [11] is Proto-oncogene tyrosine-protein kinase receptor Ret (Homo sapiens), P07949 [V804L]. Put plainly: Inhibition of recombinant human Ret V804L mutant (658 to end residues) assessed as residual activity at 10 uM using KKKSPGEYVNIEFG as substrate incubated for 40 mins in presence of [gamma33P]ATP by scintillation counting based radiometry assay relative to control.
The test system of assay [12] is Proto-oncogene tyrosine-protein kinase receptor Ret (Homo sapiens), P07949 [V804M]. Put plainly: Inhibition of recombinant human Ret V804M mutant (658 to end residues) assessed as residual activity at 10 uM using KKKVSRSGLYRSPSMPENLNRPR as substrate incubated for 40 mins in presence of [gamma33P]ATP by scintillation counting based radiometry assay relative to control.
Chain of Proto-oncogene tyrosine-protein kinase receptor Ret (Homo sapiens), P07949 [V804M] (P07949 whole entry V804M): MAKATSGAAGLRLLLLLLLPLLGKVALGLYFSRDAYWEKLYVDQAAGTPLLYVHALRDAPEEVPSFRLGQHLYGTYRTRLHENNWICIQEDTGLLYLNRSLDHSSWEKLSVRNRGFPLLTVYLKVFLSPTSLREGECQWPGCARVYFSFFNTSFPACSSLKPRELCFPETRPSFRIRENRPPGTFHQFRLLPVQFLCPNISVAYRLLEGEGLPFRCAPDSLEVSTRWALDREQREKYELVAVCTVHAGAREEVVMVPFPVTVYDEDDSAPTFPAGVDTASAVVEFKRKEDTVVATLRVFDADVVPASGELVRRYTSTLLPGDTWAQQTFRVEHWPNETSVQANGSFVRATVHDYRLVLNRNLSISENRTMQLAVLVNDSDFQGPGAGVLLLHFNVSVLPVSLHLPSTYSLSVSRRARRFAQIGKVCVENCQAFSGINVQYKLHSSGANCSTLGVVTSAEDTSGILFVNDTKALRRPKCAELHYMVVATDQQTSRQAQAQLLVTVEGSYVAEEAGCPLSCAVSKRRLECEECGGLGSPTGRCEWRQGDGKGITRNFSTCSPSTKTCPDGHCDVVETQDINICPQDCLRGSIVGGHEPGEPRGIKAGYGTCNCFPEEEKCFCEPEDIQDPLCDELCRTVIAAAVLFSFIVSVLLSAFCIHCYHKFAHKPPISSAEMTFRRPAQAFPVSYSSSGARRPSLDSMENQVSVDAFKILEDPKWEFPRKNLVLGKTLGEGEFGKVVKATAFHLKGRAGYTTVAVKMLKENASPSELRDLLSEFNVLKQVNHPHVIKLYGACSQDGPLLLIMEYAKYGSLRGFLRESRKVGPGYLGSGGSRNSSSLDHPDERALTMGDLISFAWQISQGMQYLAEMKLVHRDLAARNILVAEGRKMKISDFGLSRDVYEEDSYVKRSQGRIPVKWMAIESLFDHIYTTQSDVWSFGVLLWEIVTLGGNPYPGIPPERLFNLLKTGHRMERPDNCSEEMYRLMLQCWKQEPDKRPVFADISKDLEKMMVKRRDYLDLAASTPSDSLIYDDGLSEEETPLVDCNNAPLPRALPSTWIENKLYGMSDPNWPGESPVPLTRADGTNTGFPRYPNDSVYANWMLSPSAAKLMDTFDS

In assay [13] the test system is Mitogen-activated protein kinase 14 (Homo sapiens), Q16539 [T106M]. Briefly: Inhibition of recombinant human full length SAPK2a T106M mutant assessed as residual activity at 10 uM using myelin basic protein as substrate incubated for 40 mins in presence of [gamma33P]ATP by scintillation counting based radiometry assay relative to control.
Assay [14] addresses Mitogen-activated protein kinase 12 (Homo sapiens) (UniProt P53778). Briefly: Inhibition of recombinant human full length SAPK3 assessed as residual activity at 10 uM using myelin basic protein as substrate incubated for 40 mins in presence of [gamma33P]ATP by scintillation counting based radiometry assay relative to control.
For assay [15], the target named is Serine/threonine-protein kinase SIK1 (Homo sapiens) (UniProt P57059). Put plainly: Inhibition of recombinant human SIK (1 to 281 residues) assessed as residual activity at 10 uM using AMARAASAAALARRR as substrate incubated for 40 mins in presence of [gamma33P]ATP by scintillation counting based radiometry assay relative to control.
Chain of Serine/threonine-protein kinase SIK1 (Homo sapiens) (P57059 whole entry, the tested form may be a part): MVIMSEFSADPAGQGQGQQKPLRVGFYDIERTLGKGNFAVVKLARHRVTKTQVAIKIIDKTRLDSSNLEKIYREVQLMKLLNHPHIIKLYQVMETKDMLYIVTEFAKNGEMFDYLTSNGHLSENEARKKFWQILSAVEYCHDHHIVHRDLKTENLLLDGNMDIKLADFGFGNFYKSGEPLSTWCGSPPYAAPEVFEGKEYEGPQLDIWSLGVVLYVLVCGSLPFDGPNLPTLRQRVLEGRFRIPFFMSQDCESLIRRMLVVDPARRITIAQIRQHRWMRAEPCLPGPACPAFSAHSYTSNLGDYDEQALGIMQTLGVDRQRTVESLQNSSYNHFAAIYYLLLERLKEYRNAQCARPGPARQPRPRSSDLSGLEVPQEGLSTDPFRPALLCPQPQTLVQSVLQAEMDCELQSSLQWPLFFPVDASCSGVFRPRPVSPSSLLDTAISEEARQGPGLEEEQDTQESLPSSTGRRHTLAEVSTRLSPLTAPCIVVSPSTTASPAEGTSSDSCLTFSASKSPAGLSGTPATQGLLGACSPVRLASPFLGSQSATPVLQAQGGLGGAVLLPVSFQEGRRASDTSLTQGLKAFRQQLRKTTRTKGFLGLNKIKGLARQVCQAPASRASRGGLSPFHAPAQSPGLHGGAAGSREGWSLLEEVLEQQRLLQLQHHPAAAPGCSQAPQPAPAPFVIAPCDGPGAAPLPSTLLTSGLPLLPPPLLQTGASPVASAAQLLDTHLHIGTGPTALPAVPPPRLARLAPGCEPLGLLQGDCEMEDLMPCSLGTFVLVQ
For assay [16], the target named is SRSF protein kinase 1 (Homo sapiens) (UniProt Q96SB4). Briefly: Inhibition of recombinant human SRPK1 (2 to end residues) assessed as residual activity at 10 uM using RSRSRSRSRSRSRSR as substrate incubated for 40 mins in presence of [gamma33P]ATP by scintillation counting based radiometry assay relative to control.
In assay [17] the target is Serine/threonine-protein kinase 16 (Homo sapiens) (UniProt O75716). Briefly: Inhibition of human STK16 assessed as residual activity at 10 uM in presence of [gamma33P]ATP by scintillation counting based radiometry assay relative to control.
The target in assay [18] is Serine/threonine-protein kinase 32B (Homo sapiens) (UniProt Q9NY57). Put plainly: Inhibition of recombinant human full length STK32B assessed as residual activity at 10 uM using casein as substrate incubated for 40 mins in presence of [gamma33P]ATP by scintillation counting based radiometry assay relative to control.
Assay [19] has as its target Serine/threonine-protein kinase ULK2 (Homo sapiens) (UniProt Q8IYT8). Put plainly: Inhibition of recombinant human ULK2 (1 to 306 residues) assessed as residual activity at 10 uM using casein as substrate incubated for 40 mins in presence of [gamma33P]ATP by scintillation counting based radiometry assay relative to control.
The target in assay [20] is Phosphatidylinositol 5-phosphate 4-kinase type-2 alpha (Homo sapiens) (UniProt P48426). Put plainly: Inhibition of recombinant full-length human PIP4K2alpha assessed as residual activity at 10 uM using phosphatidylinositol 5-phosphate as substrate by HTRF assay relative to control. A general note: TR-FRET usually uses a lanthanide donor and a delayed reading to cut background.

Assay [21] addresses Serine/threonine-protein kinase 4 (Homo sapiens, UniProt Q13043). Briefly: Inhibition of recombinant full-length human MST1 assessed as residual activity using KKSRGDYMTMQIG as substrate measured after 40 mins in presence of [gamma33P]ATP by scintillation counting based radiometry assay. Summed up: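 Outsourced kinase profiling of MST1 by a commercial service (Eurofins); activity reported as mean ± SEM of 2 replicates.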

Chain of Serine/threonine-protein kinase 4 (Q13043 whole entry): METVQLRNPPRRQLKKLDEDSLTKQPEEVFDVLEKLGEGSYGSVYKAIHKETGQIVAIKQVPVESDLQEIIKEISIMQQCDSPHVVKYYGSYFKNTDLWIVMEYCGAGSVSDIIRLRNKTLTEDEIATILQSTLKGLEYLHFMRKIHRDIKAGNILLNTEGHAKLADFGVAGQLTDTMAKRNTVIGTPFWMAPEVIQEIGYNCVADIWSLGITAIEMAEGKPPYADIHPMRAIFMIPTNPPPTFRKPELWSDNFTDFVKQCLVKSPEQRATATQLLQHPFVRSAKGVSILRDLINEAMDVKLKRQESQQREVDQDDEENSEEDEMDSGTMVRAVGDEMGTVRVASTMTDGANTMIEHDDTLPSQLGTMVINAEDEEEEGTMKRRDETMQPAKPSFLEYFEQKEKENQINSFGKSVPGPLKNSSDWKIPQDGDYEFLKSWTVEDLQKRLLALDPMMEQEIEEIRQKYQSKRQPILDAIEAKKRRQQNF
Chain of Serine/threonine-protein kinase 3 (Homo sapiens) (Q13188 whole entry): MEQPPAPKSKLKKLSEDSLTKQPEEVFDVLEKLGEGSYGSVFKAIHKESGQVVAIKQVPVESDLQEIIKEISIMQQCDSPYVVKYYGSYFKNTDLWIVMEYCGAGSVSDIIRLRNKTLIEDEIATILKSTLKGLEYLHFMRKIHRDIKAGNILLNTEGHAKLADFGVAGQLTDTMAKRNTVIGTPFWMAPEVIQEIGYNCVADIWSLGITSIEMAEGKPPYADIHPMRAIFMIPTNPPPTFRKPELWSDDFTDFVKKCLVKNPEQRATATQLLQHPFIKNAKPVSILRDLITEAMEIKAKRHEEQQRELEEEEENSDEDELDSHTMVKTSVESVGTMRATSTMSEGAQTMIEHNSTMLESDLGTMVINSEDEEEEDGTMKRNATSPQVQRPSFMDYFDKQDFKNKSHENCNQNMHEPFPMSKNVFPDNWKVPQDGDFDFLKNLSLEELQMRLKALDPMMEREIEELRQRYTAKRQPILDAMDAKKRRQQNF
Chain of Mitogen-activated protein kinase 12 (Homo sapiens) (P53778 whole entry, the tested form may be a part): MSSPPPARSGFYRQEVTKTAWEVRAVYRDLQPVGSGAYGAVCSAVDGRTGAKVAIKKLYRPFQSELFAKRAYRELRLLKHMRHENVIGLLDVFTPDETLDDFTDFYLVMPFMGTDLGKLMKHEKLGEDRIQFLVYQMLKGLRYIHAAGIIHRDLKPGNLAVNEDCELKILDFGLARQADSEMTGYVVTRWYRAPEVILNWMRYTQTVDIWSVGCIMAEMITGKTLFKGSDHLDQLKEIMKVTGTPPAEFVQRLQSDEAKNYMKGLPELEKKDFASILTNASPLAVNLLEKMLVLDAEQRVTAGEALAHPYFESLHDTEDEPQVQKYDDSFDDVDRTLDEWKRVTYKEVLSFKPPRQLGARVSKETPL

Regarding `C[C@@H](c1ccccc1)n1nnc2cnc3ccc(-c4cnc5[nH]ccc5c4)cc3c21`, the Activity in [1] stood at 1%; in assay [2] it was 34%; in assay [3], 84%; in [4] it was 86%; in assay [5] it was 64%; in assay [6], 62%. Besides, the Activity worked out at 109% in assay [7]; 57% in [8]; 68% in assay [9]; 80% in assay [10]; 90% in assay [11]; 69% in [12]. The Activity in assay [13] came out at 97%; in assay [14] it was 91%; in assay [15], 8%; in assay [16], 62%; in assay [17], 59%; in assay [18], 88%. Also, the Activity was determined as 98% in assay [19] and 95% in assay [20]. Moreover, in assay [21], the IC50 is above 10 µM.

As a reminder, the IC50 is the concentration that gives 50% inhibition.
